This is an account of results in ChEMBL document CHEMBL3627612, “Hirsutinolide Series Inhibit Stat3 Activity, Alter GCN1, MAP1B, Hsp105, G6PD, Vimentin, TrxR1, and Importin α-2 Expression, and Induce Antitumor Effects against Human Glioma” (J Med Chem, 2015).

One assay has as its system MCF7. Briefly: Antiproliferative activity against human MCF7 cells for 72 hrs by cyquant assay. As to conditions: MCF7, 72 h. The format is functional, cell-based. The procedure, abridged: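 CyQuant proliferation assay after 72 h compound exposure of cultured cells; relative viability normalized to DMSO-treated control; IC50 values derived. Glioma lines grown in RPMI or DMEM with 10% FBS and 1% nonessential amino acids.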

Assay [1] is described as follows: Antiproliferative activity against human Glioma (G10) patient derived xenograft cells at 5 uM after 72 hrs by cyquant assay. The format is functional, Glioma cell.
Assay [2] in a line: Antiproliferative activity against human Glioma (G22) patient derived xenograft cells at 5 uM after 72 hrs by cyquant assay. The format is functional, Glioma cell.
Assay [3] relates to U-251. Briefly: Anticlonogenic activity against human U251MG cells for 72 hrs measured after 2 weeks by crystal-violet staining based assay. It is filed as functional, cell-based. In outline:
(§1)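 Single-cell seeding at 250 cells per well; cells treated once the next day for 72 h with 0–5 μM compound, then grown until large colonies were visible (NIH3T3 1 week, MDA-MB-231 and U251MG 2 weeks, MCF-7 4 weeks). Colonies stained with crystal violet for 4 h, imaged and counted.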

The subject of a further assay is MDA-MB-231. Briefly: Anticlonogenic activity against human MDA-MB-231 cells for 72 hrs measured after 2 weeks by crystal-violet staining based assay. It is filed as functional, cell-based. The procedure, abridged:
as §1

Assay [4] concerns U-251. Briefly: Inhibition of cell migration in human U251MG cells at 5 uM after 19 hrs by wound healing assay. The format is functional, cell-based. The procedure, abridged:
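Scratch assay: sub-confluent U251MG monolayers wounded with pipette tips, treated once with 0–5 μM compound or DMSO, allowed to migrate into the denuded area over 19 h. Imaged at 10× on an inverted microscope.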

Assay [5] deals with Glioma cell. Briefly: Effect on cell morphology in human Glioma (G22) patient derived xenograft cells assessed as cell disaggregation of spheroids at 5 uM for 24 hrs measured after 48 to 96 hrs by inverted fluorescence microscope analysis in presence of matrigel. It is filed as functional. In outline: (§2)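 G22 patient-derived xenograft glioma cells seeded at 1,000 cells/well in ultra-low-binding round-bottom wells, grown 48 h into 3D spheroids, then treated once with 5 μM compound or DMSO; matrigel added after 24 h. Spheroids imaged at 5× magnification on an inverted fluorescence microscope every 24 h for up to 120 h.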

In assay [6] the test system is Glioma cell. Briefly: Effect on cell morphology in human Glioma (G22) patient derived xenograft cells assessed as 3D spheroids formation at 5 uM for 24 hrs measured after 48 hrs by inverted fluorescence microscope analysis. The format is functional. In outline: as §2
In a further assay the test system is NIH3T3. Briefly: Inhibition of Stat5 dimer DNA binding activity in EGF-stimulated mouse NIH3T3 nuclear extract expressing human EGFR at 5 uM preincubated for 30 mins followed by addition of radiolabeled probe MGFe for 30 mins by EMSA. It is filed as cell-free.
The target in assay [7] is T1, Signal transducer and activator of transcription 1 (Mus musculus) (UniProt P42225).
T1 sequence (whole entry): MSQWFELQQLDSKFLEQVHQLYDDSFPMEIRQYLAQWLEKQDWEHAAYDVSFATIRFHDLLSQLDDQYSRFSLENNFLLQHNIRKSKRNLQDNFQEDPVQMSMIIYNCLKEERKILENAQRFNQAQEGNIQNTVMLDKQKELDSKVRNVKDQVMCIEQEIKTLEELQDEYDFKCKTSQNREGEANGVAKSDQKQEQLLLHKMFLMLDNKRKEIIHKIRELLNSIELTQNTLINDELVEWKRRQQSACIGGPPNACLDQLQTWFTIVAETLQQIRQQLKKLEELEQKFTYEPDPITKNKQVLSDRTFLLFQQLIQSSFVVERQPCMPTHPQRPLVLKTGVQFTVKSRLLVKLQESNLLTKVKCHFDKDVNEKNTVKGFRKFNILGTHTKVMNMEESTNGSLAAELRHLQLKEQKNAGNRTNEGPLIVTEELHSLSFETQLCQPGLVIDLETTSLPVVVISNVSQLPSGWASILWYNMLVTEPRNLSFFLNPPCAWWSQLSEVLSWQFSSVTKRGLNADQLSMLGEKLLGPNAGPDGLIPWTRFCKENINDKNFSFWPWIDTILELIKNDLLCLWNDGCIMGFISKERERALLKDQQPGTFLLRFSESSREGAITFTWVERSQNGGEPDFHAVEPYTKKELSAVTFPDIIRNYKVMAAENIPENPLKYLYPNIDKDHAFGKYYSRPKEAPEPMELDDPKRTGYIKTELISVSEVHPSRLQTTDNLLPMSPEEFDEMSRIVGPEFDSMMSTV
Briefly: Inhibition of Stat1 dimer DNA binding activity in EGF-stimulated mouse NIH3T3 nuclear extract expressing human EGFR at 5 uM preincubated for 30 mins followed by addition of radiolabeled probe hSIE for 30 mins by EMSA.

Assay [8] concerns the target T2, Signal transducer and activator of transcription 3 (Homo sapiens, UniProt P40763). Briefly: Inhibition of Stat3 dimer DNA binding activity in human U251MG cells nuclear extract after 1.5 hrs by EMSA using radiolabeled probe hSIE.
In assay [9] the target is T2, Signal transducer and activator of transcription 3. Briefly: Inhibition of Stat3 activity in human U251MG cells assessed as phosphorylated Stat3 level at 5 uM by immunoblot analysis. It is filed as cell-based. To be noted: U-251, TDE = time-dependent effect.
For assay [10] the target is unchanged. Briefly: Inhibition of Stat3 activity in human U251MG cells assessed as phosphorylated Stat3 level after 2 hrs by immunoblot analysis. The format is cell-based. As to conditions: U-251. The procedure, abridged:
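U251MG cells treated with 5 μM compound for 0–24 h, or with 0–5 μM for 2 h. Whole-cell lysates immunoblotted for pStat3, Stat3, GAPDH. Control was 0.025% DMSO-treated cells.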

Assay [11] has as its system Glioma cell. Briefly: Cytotoxicity against human Glioma (G22) patient-derived mouse xenograft cells at 5 uM after 24 hrs by cyquant assay. It is filed as functional, cell-based.
Assay [12] has as its target T2, Signal transducer and activator of transcription 3. Briefly: Inhibition of Stat3 dimer DNA binding activity in human U251MG cells nuclear extract at 5 uM after 0.5 to 24 hrs by EMSA using radiolabeled probe hSIE. The format is cell-based. To be noted: U-251. The procedure, abridged: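 Sub-confluent U251MG or U373MG cells treated with compound (5 μM for 0–24 h, or 0–5 μM for 1.5 h). Stat3:DNA bands scanned, quantified and plotted against concentration to derive IC50. Controls were 0.025% DMSO.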

The target of assay [13] is Signal transducer and activator of transcription 3 (Mus musculus) (UniProt P42227). Briefly: Inhibition of EGF-induced Stat3 phosphorylation in mouse NIH3T3 cells expressing human EGFR at 5 uM preincubated for 3 hrs followed by stimulation with 1 ug/ml EGF for 12 mins by immunoblot analysis. The format is cell-based. The procedure, abridged:
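NIH3T3/hEGFR fibroblasts pretreated with or without 5 μM compound for 3 h, then stimulated with 1 μg/ml EGF for 12 min. Whole-cell lysates of equal total protein immunoblotted for phospho and total Stat3, Stat1, Stat5, Erk1/2. Controls were 0.025% DMSO-treated cells. Representative of 2–4 independent determinations.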

Assay [14] concerns the target RAC-alpha serine/threonine-protein kinase (Homo sapiens) (UniProt P31749). Briefly: Modulation of Akt phosphorylation in human U251MG cells at 5 uM after 0.5 to 24 hrs by immunoblot analysis. To be noted: U-251. It is filed as cell-based. The procedure, abridged: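 U251MG cells treated with 5 μM compound for 0–24 h; whole-cell lysates of equal total protein immunoblotted. Controls were 0.025% DMSO-treated cells. Representative of 2–4 independent determinations.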

Calls of active or inactive are those of the source. The calls are words filed in the database; no cut-off is given here.

Sequence of RAC-alpha serine/threonine-protein kinase (Homo sapiens) (P31749 whole entry): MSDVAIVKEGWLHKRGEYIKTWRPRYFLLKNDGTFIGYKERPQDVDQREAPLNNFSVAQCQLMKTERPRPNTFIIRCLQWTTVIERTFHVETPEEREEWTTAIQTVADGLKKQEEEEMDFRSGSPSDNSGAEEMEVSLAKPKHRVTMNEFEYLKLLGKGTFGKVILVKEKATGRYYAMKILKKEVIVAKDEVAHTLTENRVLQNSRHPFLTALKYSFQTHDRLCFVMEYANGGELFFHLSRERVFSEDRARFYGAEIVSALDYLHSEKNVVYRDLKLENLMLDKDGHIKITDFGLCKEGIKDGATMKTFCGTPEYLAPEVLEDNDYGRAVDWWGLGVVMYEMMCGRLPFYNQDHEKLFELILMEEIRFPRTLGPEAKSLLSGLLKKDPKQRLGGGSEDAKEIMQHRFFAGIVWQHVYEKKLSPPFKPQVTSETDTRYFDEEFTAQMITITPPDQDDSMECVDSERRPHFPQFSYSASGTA
T2 sequence (P40763 whole entry): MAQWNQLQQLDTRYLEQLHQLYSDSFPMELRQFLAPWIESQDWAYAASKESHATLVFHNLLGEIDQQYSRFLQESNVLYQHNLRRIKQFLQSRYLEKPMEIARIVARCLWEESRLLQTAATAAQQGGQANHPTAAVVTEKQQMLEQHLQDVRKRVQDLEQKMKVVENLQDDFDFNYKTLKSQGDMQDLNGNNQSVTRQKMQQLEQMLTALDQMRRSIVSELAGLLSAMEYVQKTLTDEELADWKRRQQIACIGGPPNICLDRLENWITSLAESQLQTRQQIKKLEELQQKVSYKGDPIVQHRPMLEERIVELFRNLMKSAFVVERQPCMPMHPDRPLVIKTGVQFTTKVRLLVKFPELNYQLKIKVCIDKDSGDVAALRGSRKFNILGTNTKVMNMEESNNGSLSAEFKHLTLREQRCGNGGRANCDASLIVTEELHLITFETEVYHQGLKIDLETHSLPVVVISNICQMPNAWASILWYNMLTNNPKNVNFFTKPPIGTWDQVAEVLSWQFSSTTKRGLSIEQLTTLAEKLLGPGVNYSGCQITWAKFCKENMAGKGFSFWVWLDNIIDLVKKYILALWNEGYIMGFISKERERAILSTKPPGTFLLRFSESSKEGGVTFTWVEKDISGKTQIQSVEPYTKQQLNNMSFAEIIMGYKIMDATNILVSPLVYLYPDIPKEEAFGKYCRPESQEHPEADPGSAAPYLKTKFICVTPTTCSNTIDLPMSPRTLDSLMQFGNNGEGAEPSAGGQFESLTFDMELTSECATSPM
Sequence of Signal transducer and activator of transcription 3 (Mus musculus) (P42227 whole entry): as the sequence (P40763 whole entry) above, with E760D counted along it

Turning to `C/C=C(\C)C(=O)OCC1=C2/C(=C\[C@@]3(C)CC[C@](O)(O3)[C@H](C)C[C@@H]2O)OC1=O`, the IC50 in the assay with MCF7 was 4.8 µM; in assay [8], 2600 nM. Also, the “inhibition (INH)” value in assay [1] and in assay [2] was 45% each time. In addition, the Activity result in the assay on U-251 [3] and with MDA-MB-231 was “Dose-dependent effect” in each case. Moreover, the inhibition entry (with U-251 [4]; in assay [12]; in [13]) was “Active” each time. For the same compound, the outcome with Glioma cell [5], in the assay on Glioma cell [6] and in the assay with Glioma cell [11] was Active. Also, the inhibition result (in the assay on NIH3T3; in assay [7]) was “inactive” throughout. The values for the inhibition entry in assay [9] and in [10] were “tde” and “Dose-dependent effect”, respectively. In addition, the outcome in assay [14] was inactive.

Regarding `C/C=C(\C)C(=O)O[C@H]1C[C@@H](C)[C@]2(O)CC[C@](C)(/C=C3/OC(=O)C(COC(C)=O)=C31)O2`, the IC50 worked out at 10.7 µM in the assay with MCF7 and 2200 nM in assay [8]. Besides, the “inhibition (INH)” value in assay [1] and in [2] was 45% each time. The Activity entry in the assay on U-251 [3] and with MDA-MB-231 was “Dose-dependent effect” in each case. The inhibition result (with U-251 [4]; in assay [12]; in assay [13]) was “Active” each time. Moreover, the outcome in the assay with Glioma cell [5], in the assay on Glioma cell [6] and in the assay with Glioma cell [11] was Active. Also, the inhibition result (in the assay with NIH3T3; in assay [7]) was “inactive” throughout. Besides, the inhibition result is “tde” in assay [9] and “Dose-dependent effect” in assay [10]. In [14], the result was inactive.

Turning to `C/C=C(\C)C(=O)O[C@H]1C[C@@H](C)[C@]2(OC)CC[C@](C)(/C=C3/OC(=O)C(COC(C)=O)=C31)O2`, the half-maximal inhibitory concentration (IC50) in the assay on MCF7 is 7.6 µM; in [8] it was 3200 nM. In addition, the “inhibition (INH)” value in assay [1] and in [2] was 45% each time. Further, the Activity entry with U-251 [3] and in the assay on MDA-MB-231 was “Dose-dependent effect” throughout. For the same compound, the inhibition entry (with U-251 [4]; in assay [12]; in [13]) was “Active” throughout. In addition, the result in the assay with Glioma cell [5], in the assay with Glioma cell [6] and with Glioma cell [11] was Active. In addition, the inhibition result (with NIH3T3; in assay [7]) was “inactive” in each case. Besides, the inhibition result was “tde” in assay [9] and “Dose-dependent effect” in assay [10]. For the same compound, the result in [14] was inactive.
